The values that follow come from ChEMBL document CHEMBL4725282, “Discovery of a Conformationally Constrained Oxazolidinone with Improved Safety and Efficacy Profiles for the Treatment of Multidrug-Resistant Tuberculosis” (J Med Chem, 2020).

Test [1] can be described thus: Ratio of MIC for antitubercular activity against linezolid-resistant Mycobacterium tuberculosis to MIC for antitubercular activity against Mycobacterium tuberculosis H37Rv. The class given is functional.
Test [2] relates to Mycobacterium tuberculosis. In words: Antitubercular activity against linezolid-resistant Mycobacterium tuberculosis incubated for 7 days by microplate alamar blue assay. The following applies: 168 h, time 7 day. The format is functional. An outline of the steps:
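MIC determined by microplate alamar blue assay (MABA) following a published protocol.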

In brackets after ≈: the same amount, converted by molar mass.

What is called MIC is the smallest concentration in the dilution series that meets the test's criterion for growth inhibition. Low values mean a more susceptible organism, high ones a less susceptible organism.

For `CC(=O)NC[C@@H]1OC(=O)N2c3cc(F)c(N4CC[S+]([O-])CC4)cc3OC[C@@H]12`, the Ratio in test [1] was 4. In test [2], this compound came in with an MIC of 6.68 µg/mL (≈ 16.8 µM).
In turn, `CC(=O)NC[C@@H]1OC(=O)N2c3cc(F)c(N4CCSCC4)cc3OC[C@@H]12` [listing 1 of 2 here] showed an MIC in test [2] of 0.24 µg/mL (≈ 0.629 µM).
Turning to `CC(=O)NC[C@@H]1OC(=O)N2c3cc(F)c(N4CCSCC4)cc3OC[C@@H]12` [listing 2 of 2 here], in test [1], the Ratio amounted to 4.
Consider `NNC(=O)c1ccncc1` [ISONIAZID], for which the lowest concentration to inhibit growth in test [2] (MIC) was 0.04 µg/mL (≈ 0.292 µM).
Still for that read-out and setting: to `CC(=O)NC[C@H]1CN(c2ccc(N3CCOCC3)c(F)c2)C(=O)O1` [LINEZOLID] belongs 3.92 µg/mL (≈ 11.6 µM).
Still for that read-out and setting: to `CO[C@H]1/C=C/O[C@@]2(C)Oc3c(C)c(O)c4c(O)c(c(/C=N/N5CCN(C)CC5)c(O)c4c3C2=O)NC(=O)/C(C)=C\C=C\[C@H](C)[C@H](O)[C@@H](C)[C@@H](O)[C@@H](C)[C@H](OC(C)=O)[C@@H]1C` [RIFAMPIN] belongs 0.03 µg/mL (≈ 0.0365 µM).
Turning to `CC(=O)NC[C@H]1CN(c2ccc(N3CCSCC3)c(F)c2)C(=O)O1` [SUTEZOLID], in test [1], the Ratio is 4. Moreover, in test [2], the MIC is 0.96 µg/mL (≈ 2.72 µM).
